Legend:
[1] = Compound was evaluated for -Log [fraction ionized x ED50 (protection)]; type: ADME
[2] = Partition coefficient (logP); type: physicochemical; details: octanol/water
Outline: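 1-Octanol/water partition by titration: 10–40 mL aqueous test compound (1 mM) with 4–25 mL 1-octanol, stirred vigorously, titrated with 0.1 N NaOH; apparent pKa′ calculated, from which partition coefficient obtained.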

[3] = Dissociation constant (pKa); type: physicochemical
[4] = species on record: Mus musculus; assay: Compound was evaluated for protection against tachycardia in mice; type: functional
Outline: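 Mice given test agent, then chloroform-induced tachycardia (modified Lawson method); efficacy scored as percentage of mice protected at each dose. Doses stepped ≥0.15 log unit up/down to give low, medium and high protection incidence; ED50 (mmol/kg) by Berkson logit chi-square method.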

[5] = species on record: Mus musculus; assay: Compound was evaluated for ataxia in mice; type: functional
[6] = Therapeutic index is the ratio of ED50 (ataxia) to ED50 (protection) in mice; details: mouse; read-out: TI

SMILES	p[BH+50] [1]	logP [2]	pKa [3]	ED50 [4] [µmol/kg]	ED50 [5] [µmol/kg]	selectivity ratio [6]
CCN(CC)CCC(=O)Nc1c(C)cccc1C	0.9	2.21	8.83	130	210	1.6
Cc1cccc(C)c1NC(=O)CC(C)N (configuration not stated)	0.62	0.84	8.71	250	1640	6.6
Cc1cccc(C)c1NC(=O)CCCC(C)N (configuration not stated)	0.72	1.41	9.79	190	1170	6.2
CCN(CC)C(C)CCCC(=O)Nc1c(C)cccc1C (configuration not stated)	1	2.64	10.1	100	790	7.9
CCN(CC)CCCCCC(=O)Nc1c(C)cccc1C	0.89	2.95	10.2	130	670	5.2
CCN(CC)CCCCC(=O)Nc1c(C)cccc1C	0.92	2.42	9.96	120	660	5.5
CCN(CC)C(C)CC(=O)Nc1c(C)cccc1C (configuration not stated)	1.31	2.63	9.03	50	90	1.8
Cc1cccc(C)c1NC(=O)CCCN	0.1	0.71	9.35	800	3250	4.1
Cc1cccc(C)c1NC(=O)CCCCCN	0.57	1.29	10.1	270	2070	7.7
CCN(CC)C(C)C(=O)Nc1c(C)cccc1C (configuration not stated)	0.88	2.73	7.93	170	130	0.8
CCN(CC)C(C)CCC(=O)Nc1c(C)cccc1C (configuration not stated)	0.68	2.66	9.87	210	1150	5.5
Cc1cccc(C)c1NC(=O)CCC(C)N (configuration not stated)	0.45	1.08	9.36	360	2660	7.4
CCN(CC)CCCC(=O)Nc1c(C)cccc1C	0.86	2.06	9.52	140	760	5.4
Cc1cccc(C)c1NC(=O)C(C)N(C)C (configuration not stated)	0.94	1.53	7.33	250	200	0.8
Cc1cccc(C)c1NC(=O)CCCCN	0.51	1.02	9.81	310	1810	5.8
CCN(CC)CCCCCCC(=O)Nc1c(C)cccc1C	1.4	3.48	10.2	40	830	21
Cc1cccc(C)c1NC(=O)CCN	0.16	0.62	8.75	720	2300	3.2
Cc1cccc(C)c1NC(=O)CN [GLYCINEXYLIDIDE]	0.37	0.45	7.42	840	620	0.7
CCN(CC)CC(=O)Nc1c(C)cccc1C [LIDOCAINE]	0.88	–	–	210	180	–
Cc1cccc(C)c1NC(=O)C(C)N (configuration not stated) [TOCAINIDE]	0.5	0.76	7.54	550	760	1.4
